Assay: phase I trial: safety and tolerability
Format: in vivo, human
Procedure, shortened: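 Fifteen patients were dosed orally twice daily (three per cohort, 100–800 mg). AEs, DLTs, physical exams, vital signs, ECGs and laboratory chemistry, hematology and coagulation were recorded from first dose to end of treatment. AEs were graded by the investigator using NCI CTCAE v4.03. DLTs were assessed in cycle 1 (days 1–28): grade ≥3 or immune-related non-hematologic events, and grade ≥4 hematologic events.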

## NS(=O)(=O)[C@H]1CC[C@](F)(CC[C@H]2c3ccccc3-c3cncn32)CC1 [M4112]
100 mg two times per day (n=3)
  Abdominal distension: 0 (0.0) n (%)
  Abdominal pain: 0 (0.0) n (%)
  Alanine aminotransferase increased: 0 (0.0) n (%)
  Amylase increased: 0 (0.0) n (%)
  Anemia of malignant disease: 0 (0.0) n (%)
  Any AE: 3 (100) n (%)
  Any SAE: 0 n (%)
  Aspartate aminotransferase increased: 0 (0.0) n (%)
  Blood alkaline phosphatase increased: 0 (0.0) n (%)
  Blood creatine phosphokinase increased: 0 (0.0) n (%)
  Blood creatinine increased: 0 (0.0) n (%)
  Cough: 1 (33.3) n (%)
  Decreased appetite: 1 (33.3) n (%)
  Dehydration: 0 (0.0) n (%)
  Diarrhea: 0 (0.0) n (%)
  Dyspepsia: 2 (66.7) n (%)
  Dysphagia: 1 (33.3) n (%)
  Fatigue: 2 (66.7) n (%)
  Fever: 0 (0.0) n (%)
  Gamma-glutamyl transferase increased: 0 (0.0) n (%)
  Hypercalcemia: 0 (0.0) n (%)
  Lipase increased: 0 (0.0) n (%)
  Lymphocyte count decreased: 0 (0.0) n (%)
  Maculopapular rash: 1 (33.3) n (%)
  Nausea: 1 (33.3) n (%)
  Palmar-plantar erythrodysesthesia syndrome: 1 (33.3) n (%)
  Platelet count decreased: 0 (0.0) n (%)
  Tumor pain: 0 (0.0) n (%)
  Vomiting: 2 (66.7) n (%)
200 mg two times per day (n=3)
  Abdominal distension: 0 (0.0) n (%)
  Abdominal pain: 0 (0.0) n (%)
  Alanine aminotransferase increased: 0 (0.0) n (%)
  Amylase increased: 0 (0.0) n (%)
  Anemia of malignant disease: 0 (0.0) n (%)
  Any AE: 3 (100) n (%)
  Any SAE: 0 n (%)
  Aspartate aminotransferase increased: 0 (0.0) n (%)
  Blood alkaline phosphatase increased: 0 (0.0) n (%)
  Blood creatine phosphokinase increased: 1 (33.3) n (%)
  Blood creatinine increased: 0 (0.0) n (%)
  Cough: 1 (33.3) n (%)
  Decreased appetite: 0 (0.0) n (%)
  Dehydration: 1 (33.3) n (%)
  Diarrhea: 1 (33.3) n (%)
  Dyspepsia: 0 (0.0) n (%)
  Dysphagia: 0 (0.0) n (%)
  Fatigue: 0 (0.0) n (%)
  Fever: 1 (33.3) n (%)
  Gamma-glutamyl transferase increased: 0 (0.0) n (%)
  Hypercalcemia: 1 (33.3) n (%)
  Lipase increased: 1 (33.3) n (%)
  Lymphocyte count decreased: 1 (33.3) n (%)
  Maculopapular rash: 0 (0.0) n (%)
  Nausea: 1 (33.3) n (%)
  Palmar-plantar erythrodysesthesia syndrome: 0 (0.0) n (%)
  Platelet count decreased: 1 (33.3) n (%)
  Tumor pain: 0 (0.0) n (%)
  Vomiting: 1 (33.3) n (%)
400 mg two times per day (n=3)
  Abdominal distension: 1 (33.3) n (%)
  Abdominal pain: 1 (33.3) n (%)
  Alanine aminotransferase increased: 1 (33.3) n (%)
  Amylase increased: 1 (33.3) n (%)
  Anemia of malignant disease: 1 (33.3) n (%)
  Any AE: 3 (100) n (%)
  Any SAE: 1 (33.3) n (%)
  Aspartate aminotransferase increased: 0 (0.0) n (%)
  Blood alkaline phosphatase increased: 0 (0.0) n (%)
  Blood creatine phosphokinase increased: 1 (33.3) n (%)
  Blood creatinine increased: 1 (33.3) n (%)
  Cough: 1 (33.3) n (%)
  Decreased appetite: 1 (33.3) n (%)
  Dehydration: 0 (0.0) n (%)
  Diarrhea: 0 (0.0) n (%)
  Dyspepsia: 0 (0.0) n (%)
  Dysphagia: 1 (33.3) n (%)
  Fatigue: 1 (33.3) n (%)
  Fever: 0 (0.0) n (%)
  Gamma-glutamyl transferase increased: 0 (0.0) n (%)
  Hypercalcemia: 1 (33.3) n (%)
  Lipase increased: 0 (0.0) n (%)
  Lymphocyte count decreased: 0 (0.0) n (%)
  Maculopapular rash: 1 (33.3) n (%)
  Nausea: 0 (0.0) n (%)
  Palmar-plantar erythrodysesthesia syndrome: 1 (33.3) n (%)
  Platelet count decreased: 0 (0.0) n (%)
  Tumor pain: 1 (33.3) n (%)
  Vomiting: 0 (0.0) n (%)
600 mg two times per day
  dose reductions due to AEs (one grade 3 diarrhea and one grade 3 rash after the DLT period): Two patients
600 mg two times per day (n=3)
  Abdominal distension: 1 (33.3) n (%)
  Abdominal pain: 1 (33.3) n (%)
  Alanine aminotransferase increased: 0 (0.0) n (%)
  Amylase increased: 1 (33.3) n (%)
  Anemia of malignant disease: 1 (33.3) n (%)
  Any AE: 3 (100) n (%)
  Any SAE: 1 (33.3) n (%)
